Source: publication PMC3057608 (Cancer research, 2011)
Where two headings read alike, the source gives them in different places. Each block holds one molecule with its values, some of them ahead of it.

What was measured:
[1] = test system: CAPAN1 cells; test: Neutral comet assay, BRCA2-null cells; assay type: cell-based
[2] = test system: HCC1937 cells; test: Neutral comet assay, BRCA1-null cells; assay type: cell-based
[3] = test system: CAPAN1 cells; test: Clonogenic assay, BRCA2-null cells; assay type: cell-based
[4] = test system: HCC1937 cells; test: Clonogenic assay, BRCA1-null cells; assay type: cell-based
[5] = molecular target: T1, DNA-PKcs (Homo sapiens, UniProt P78527); test: ELISA of GNFRYLAPP/DNA-PKcs interaction; assay type: binding; details: pure DNA-PK, 1 μM ATP, sonicated DNA, 37°C 1 h, fluorescence read-out (Fig. 4B)
How it was run: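 Bait wells: streptavidin plates coated with 100 ng biotinylated linearized pSP72 or 10 ng biotinylated test peptide (or biotinylated scrambled control), or adsorption plates coated with 250 units pure DNA-PK. After blocking, prey is added for 1 h at 37°C with 1 μM ATP, sonicated DNA (50 ng/μL) and protease/phosphatase inhibitors. Non-biotinylated test or scrambled peptide serves as competitor. DNA-PKcs is read with fluorophore-conjugated antibodies and peptide with FITC-streptavidin (1:500) on a fluorescence plate reader.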

[6] = molecular target: T1, DNA-PKcs; test: Protease protection assay; assay type: biochemical; details: 10 μM, trypsin 0.01% 8 min 37°C, immunoblot (Fig. 4H)
[7] = molecular target: T1, DNA-PKcs; test: DNA-PKcs kinase assay; assay type: biochemical; details: for DNA-PKcs inhibition by truncated/mutant/phosphorylated peptide derivatives: alanine scanning and mutant peptides, DNA-PKcs kinase activity (Fig. 6A)
[8] = test system: M059J cells; test: Nuclear focus formation after irradiation, DNA-PK -/- cells; assay type: cell-based; details: 10 μM, 1 h after 3 Gy, FITC-streptavidin (Fig. 5A left)
How it was run: (§1)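 Peptides at 10 μM are added to growth medium 72 h before irradiation or mock-irradiation (137Cs, 333 cGy per minute). Cells are grown on coverslips and fixed 3 min in ice-cold acetone:methanol 1:1 at set times after irradiation. They are blocked 1 h at room temperature in 5% goat serum, with primary reagents in 1% BSA overnight at 4°C and secondary reagents 1 h at room temperature. Foci are imaged by inverted fluorescence microscopy.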

[9] = test system: Phosphorylated DNA-PKcs (T2609) in KS1767 cells; test: DNA-PKcs autophosphorylation; assay type: cell-based, human; details: KS1767, 10 μM, 30 minutes after 3 Gy (Fig. 5B)
How it was run: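 Peptides, penetratin-fused test or scrambled control at 10 μM, are added to standard growth medium of KS1767 Kaposi sarcoma cells 72 h before irradiation or mock-irradiation. Irradiation uses a 137Cs source at 333 cGy per minute.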

[10] = test system: KS1767 cells; test: Nuclear focus formation after irradiation, DNA-PKcs +/+ cells; assay type: cell-based, human; details: 10 μM
How it was run: as §1

Molecule: COc1cc(C=O)c([N+](=O)[O-])cc1OC [DMNB, reference compound]
residual double-strand breaks by neutral comet assay [1]: increased residual double-strand breaks
residual double-strand breaks by neutral comet assay [2]: increased residual double-strand breaks
radiosensitivity by clonogenic assay [3]: increased radiosensitivity
radiosensitivity by clonogenic assay [4]: increased radiosensitivity

Molecule: GNFRYLAPP-pen
nuclear focus formation of biotinylated peptide [8]: did not form foci
residual double-strand breaks by neutral comet assay ([1]; CAPAN1 (BRCA2-null), 10 μM, 72 h pre-incubation, 3 and 6 hours after 6 Gy (Fig. 5C)): increased residual double-strand breaks
residual double-strand breaks by neutral comet assay ([2]; HCC1937 (BRCA1-null), 10 μM, 72 h pre-incubation, 3 and 6 hours after 6 Gy (Fig. 5C)): increased residual double-strand breaks
phosphorylated DNA-PKcs (T2609) signal after irradiation [9]: no signal was detected
radiosensitivity by clonogenic assay ([3]; CAPAN1 (BRCA2-null), 10 μM, 72 h pre-incubation (Fig. 5D-E)): increased radiosensitivity
nuclear focus formation of biotinylated peptide ([10]; KS1767 (DNA-PKcs +/+), 1 h after 3 Gy, FITC-streptavidin (Fig. 5A left)): formed foci
resolution of peptide foci over time after irradiation ([10]; KS1767, 3 Gy, majority of cells retaining foci as late as 12 hours (Fig. 5A right)): slow resolution
radiosensitivity by clonogenic assay ([4]; HCC1937 (BRCA1-null), 10 μM, 72 h pre-incubation (Fig. 5D-E)): increased radiosensitivity

Molecule: GSFRYL
DNA-PKcs inhibition by truncated/mutant/phosphorylated peptide derivatives [7]: abolished

More lines, main results first:

interaction with DNA-PKcs by ELISA [5]: sufficient for attracting
phosphorylation of the peptide itself by DNA-PKcs ([7]; Fig. 4C): not phosphorylated
mode of DNA-PKcs inhibition ([7]; conclusion from binding, kinase and protease protection data): non-competitive inhibitor
effect on DNA-PKcs phosphorylation of its p53-derived consensus substrate ([7]; pure DNA-PK, increasing molar ratios of peptide to substrate (Fig. 4C)): progressively inhibited
Molecule: GNFRYLAPP
effect on DNA-induced protection of DNA-PKcs from trypsin digestion [6]: prevented the protection from trypsin digestion

DNA-PKcs inhibition by truncated/mutant/phosphorylated peptide derivatives [7]: reestablished DNA-PKcs inhibition
Molecule: GpSFRYL

interaction with DNA-PKcs by ELISA [5]: no detectable interaction
Molecule: RYPAGLPFL [scrambled peptide, reference compound]
